Screens (PubChem BioAssay)
GASC1 inh: inhibitors of GASC-1 (KDM4C) histone demethylase, primary screen, biochemical, single concentration HTS; Lysine-specific demethylase 4C (Homo sapiens), Q9H3R0; GST-KDM4C 2-372, H3K9me3 peptide, LANCE TR-FRET; inhibition, % at 12.5 µM; 0.15% of 96,000 active;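 active means mean replicate inhibition above about 25%, with at least 55% of replicates also reaching it, limit read from the data, passing the limit was not always enough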
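Test system – GST-tagged GASC-1 (JMJD2C) catalytic fragment, aa 2-372 · Medium – HEPES buffer, pH 7.5, plus ascorbate · Reagent – H3K9me3 peptide with Fe(II)/2OG · Compound – one test concentration per compound · Timing – 30 min reaction, 60 min detection, RT · Technique – TR-FRET with Eu antibody and ULight streptavidin, EDTA stop · Read-out basis – inhibition from TR-FRET ratio decrease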
IDH1 R132H inh: inhibitors of IDH1 R132H reductase, primary screen, biochemical, plate reader, single point | diaphorase/resazurin fluorescence, 60 min | inhibition, % at 10 µM | 0.18% of 70,000 active; in the data active means inhibition above about 34%;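 further: 0% = DMSO and 100% = no enzyme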
Target sequence (O75874 whole entry R132H): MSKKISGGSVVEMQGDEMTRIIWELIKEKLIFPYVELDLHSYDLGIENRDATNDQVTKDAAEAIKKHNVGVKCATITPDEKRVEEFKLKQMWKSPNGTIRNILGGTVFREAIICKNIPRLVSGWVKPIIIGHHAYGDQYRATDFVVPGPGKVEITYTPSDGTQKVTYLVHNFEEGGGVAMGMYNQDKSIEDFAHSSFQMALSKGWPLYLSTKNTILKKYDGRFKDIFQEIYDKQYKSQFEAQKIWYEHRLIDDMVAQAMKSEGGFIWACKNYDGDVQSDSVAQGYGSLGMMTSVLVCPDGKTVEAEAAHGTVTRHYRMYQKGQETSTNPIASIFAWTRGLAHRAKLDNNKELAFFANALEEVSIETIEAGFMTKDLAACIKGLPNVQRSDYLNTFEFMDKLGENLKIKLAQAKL
Tcruzi prolif: T. cruzi intracellular proliferation inhibitors, primary screen, cell-based, beta-gal Tulahuen parasites, NIH3T3 host, luminescence; T. cruzi beta-gal in NIH3T3, GalScreen luminescence, 90 h; inhibition, % at 8.34 µM; 5.9% of 77,000 active;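 active means mean inhibition above about 93%, with at least 55% of replicates each passing it, limit read from the data, passing the limit was not always enough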
Pf Dd2 growth: P. falciparum Dd2 growth inhibitors, primary screen, SYBR Green fluorescence, single dose replicates | 2.3% of 94,000 active | 72 h; stronger effect = lower value | activity change, % at 10 µM; in the data active means activity change below about -80%
Active calls of the source: *; / = no result given; ! = a repeat was not active. A selection: hits, their analogues and other compounds. The true share with any hit is near 5.9%.

SMILES	GASC1 inh	IDH1 R132H inh	Tcruzi prolif	Pf Dd2 growth
C[C@H]1CCCCO[C@H](CN(C)C(=O)Nc2ccc(C(F)(F)F)cc2)[C@@H](C)CN([C@@H](C)CO)C(=O)c2cc(NC(=O)c3ccccc3)ccc2O1	-1.4	/	86.2	-86.8*
Cc1ccc(C)c(NC(=O)CN(c2ccc(F)c(Cl)c2)S(C)(=O)=O)c1	/	-0.6	/	/
C[C@@H]1CN([C@@H](C)CO)C(=O)Cc2cc(NS(=O)(=O)c3ccc(Cl)cc3)ccc2O[C@@H]1CN(C)Cc1ccc(C(=O)Nc2ccccc2N)cc1	3.3	0.3	/	-81.9*
C[C@@H]1CCCCO[C@@H](CN(C)C(=O)Nc2ccc(F)cc2)[C@@H](C)CN([C@@H](C)CO)C(=O)c2cc(NC(=O)C3CCCCC3)ccc2O1	0.9	/	71.7	-85.8*
O=C(Nc1ccc(C(F)(F)F)cc1)N1C[C@@H]2N[C@H](C1)C2c1ccc(-c2cccc(F)c2)cc1 (stereo not given in full)	1.7	/	/	-83.5*!
C[C@H]1CCCCO[C@@H](CN(C)C(=O)C2CCCCC2)[C@@H](C)CN([C@@H](C)CO)C(=O)c2cc(NC(=O)Cc3ccccc3)ccc2O1	0.2	-0.2	61.1	-87.0*
CC(C)CC#Cc1ccc2c(c1)O[C@H](CN(C)Cc1cncnc1)[C@H](C)CN([C@@H](C)CO)S2(=O)=O	-1.0	-10.2	49.8	-2.9
OC[C@@H]1Nc2ccc(C#Cc3cccc(F)c3)cc2[C@H]2NCC[C@@H]12	-0.7	/	/	-87.6*
CN(CC(=O)Nc1cccnc1)S(=O)(=O)c1ccc2ccccc2c1	/	-0.2	/	/
COc1ccc(NC(=O)N(C)C[C@H]2OCc3ccccc3-c3c(n(C)c4ccccc34)C(=O)N([C@@H](C)CO)C[C@@H]2C)c(OC)c1	-0.6	/	42.8	-85.2*
CC(C)(C)c1ccc(S(=O)(=O)NCC(=O)Nc2cccc(Cl)c2)cc1	/	0.3	/	/
COc1ccc(CN(C)C[C@H]2OCCCC[C@H](C)Oc3ccc(NC(=O)Nc4ccc(F)cc4)cc3C(=O)N([C@@H](C)CO)C[C@H]2C)cc1	9.2	0.8	76.2	-82.8*
COc1cccc(-c2ccc([C@H]3[C@H](CO)N4CCCCN(Cc5cncnc5)C[C@@H]34)cc2)c1	-0.8	/	89.4	15.2
COc1ccc(CN2CC3(CN(C(=O)Cc4ccccc4)C3)c3c([nH]c4cc(OC)ccc34)[C@@H]2CO)cc1	-0.7	/	/	-85.7*
COc1cccc(NC(=O)N(C)C[C@H]2Oc3cc(C#Cc4ccncc4)ccc3S(=O)(=O)N([C@H](C)CO)C[C@H]2C)c1	-1.8	0.4	56.3	-46.7
C[C@@H]1CCCCO[C@@H](CN(C)C(=O)Nc2cccc3ccccc23)[C@H](C)CN([C@@H](C)CO)C(=O)c2cc(NC(=O)Nc3ccccc3)ccc2O1	7.4	1.8	44.0	-31.4
COc1ccc(NC(=O)Cn2nc(C)c([N+](=O)[O-])c2C)c(OC)c1	/	0.1	/	/
COc1ccc([N+](=O)[O-])cc1NC(=O)CN(c1ccc(Br)c(C)c1)S(C)(=O)=O	/	0.4	/	/
Cc1ccc(S(=O)(=O)N(C)C[C@@H]2Oc3c(NC(=O)c4nc5ccccc5s4)cccc3C(=O)N([C@@H](C)CO)C[C@H]2C)cc1	2.2	0.9	68.1	-84.8*
COc1ccc2c3c([nH]c2c1)[C@H](CO)N(C(=O)c1cccc(F)c1)CC31CCN(C(=O)CC2CC2)CC1	-1.4	/	/	-82.3*
CC(C)CC#Cc1ccc2c(c1)O[C@H](CN(C)C(=O)Nc1ccccc1F)[C@@H](C)CN([C@@H](C)CO)S2(=O)=O	0.8	0.4	84.0	-72.4
Cc1ccc(S(=O)(=O)NCC[C@H]2CC[C@@H](NC(=O)c3cccc(F)c3)[C@@H](CO)O2)cc1	44.4*	0.9	1.2	13.1
O=C(Nc1cccc(F)c1)N1CCCCN2[C@H](CO)[C@H](c3ccc(C#Cc4cccnc4)cc3)[C@@H]2C1	-1.9	/	41.2	-71.5
CC(C)NC(=O)N(C)C[C@H]1Oc2ncc(C#Cc3ccccc3F)cc2C(=O)N([C@H](C)CO)C[C@H]1C	-2.4	-1.8	72.4	-55.4
CCC1(C)Cc2ccccc2-c2nc3[nH]nc(SCC(=O)Nc4ccc(OC)c(Cl)c4)n3c(=O)c21 (stereo not given)	/	-0.3	/	/
COc1ccc(/C=N/NC(=O)c2ccccn2)cc1	/	0.2	/	/
NC(=O)C1(N2CCCCC2)CCN(CC(=O)Nc2ccc(Cl)cc2)CC1	/	0.5	/	/
Cc1cc(-c2ccccc2)nc(SCC(=O)O)n1	/	0.0	/	/
